A selection: hits, their analogues and other compounds. The true share with any hit is near 2%.
NS3 helicase inh: inhibitors of HCV NS3 helicase, primary screen, biochemical, Cy5 molecular beacon fluorescence | NS3 helicase DNA unwinding | 290,000 compounds, 0.56% hits | Hepatitis C virus NS3 helicase | inhibition, % at 10.9 µM;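 active = inhibition above the mean of all tested compounds plus 3 SD, set per campaign, cut at about 35% in these data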;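 also: 0% = DMSO wells and 100% = thioflavine S control wells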
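test system = hepatitis C virus NS3 helicase domain fragment enzyme | reagent = annealed dual-labelled DNA beacon duplex, ATP-started | times = 1 h at 25 °C | detection = Cy5 fluorescence, 0 and 60 min reads | read-out basis = percent inhibition from t60/t0 fluorescence ratio | control set = DMSO and thioflavine S | replication = one well per compound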
FID counter: compounds displacing fluorescent DNA intercalator, primary screen, artefact control for HCV NS3 helicase inhibitor project, biochemical, FID fluorescence | 290,000 compounds, 0.17% hits | AID 1845, 2009 | DNA fluorescent intercalator displacement | inhibition, % at 7.9 µM; in the data active = inhibition above about 37%;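 also: 0% = vehicle and 100% = reference compound; higher means more ethidium bromide displaced from hairpin DNA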
EBNA-1 inhibitor: EBNA-1 DNA-binding inhibitors, primary screen, biochemical, fluorescence polarization; inhibition, % at 14.8 µM; 300,000 compounds, 0.34% hits; AID 1950, 2009; in the data active = inhibition above about 28%
GPR7 antagonist: GPR7 receptor antagonists, primary screen, cell-based, fluorescence, single concentration | Neuropeptides B/W receptor type 1 (Homo sapiens), P48145 | GPR7-expressing cells, fluorescence antagonist assay | inhibition, % at 4.4 µM | 290,000 compounds, 1.1% hits; in the data active = inhibition above about 16%, passing the limit was not always enough;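 also: cells stimulated with the agonist NPW; 0% = agonist with vehicle and 100% = vehicle without agonist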
ZTA counter: blocks Epstein-Barr virus ZTA, an EBNA-1 counter-screen; P03206; ZTA-DNA binding, fluorescence polarization; inhibition, % at 11 µM; 320,000 compounds, 0.15% hits; AID 2234; in the data active = inhibition above about 33%
Target sequence (P03206 whole entry, looked up): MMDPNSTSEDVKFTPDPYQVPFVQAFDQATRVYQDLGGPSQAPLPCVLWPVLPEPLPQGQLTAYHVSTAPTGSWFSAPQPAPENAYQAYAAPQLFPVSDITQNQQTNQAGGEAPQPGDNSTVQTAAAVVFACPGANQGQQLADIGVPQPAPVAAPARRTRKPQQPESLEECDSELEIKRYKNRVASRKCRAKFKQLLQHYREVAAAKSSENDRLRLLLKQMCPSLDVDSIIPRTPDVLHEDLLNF
* = called active by the depositor; x = not tested or not shown.

SMILES	NS3 helicase inh	FID counter	EBNA-1 inhibitor	GPR7 antagonist	ZTA counter
CCn1c(CNc2cccc(Cl)c2)nnc1SCc1ccccc1	-4	-26	2	19*	10
COc1ccc(OC)c(-c2csc(NC(=O)Cn3[nH]c(=O)c4ccccc4c3=O)n2)c1	5	-6	1	17*	5
Clc1ccc(Cn2c(/C=C/c3ccco3)nc3ccccc32)cc1	23	-29	9	-1	-8
COc1ccc(S(=O)(=O)N2CCOCC2)cc1NC(=O)C1COc2ccccc2O1 (stereo unspecified)	x	x	7	x	5
COc1ccc(S(=O)(=O)N2CCN(CC(=O)Nc3ccc(F)c(F)c3)CC2)cc1	-11	-12	-2	30*	-9
CCN(CC)S(=O)(=O)c1ccc(Cl)c(NC(=S)NC(=O)C2CCCC2)c1	x	x	x	x	4
COc1ccc(N(CC(=O)N/N=C/c2cc3ccc(OC)cc3nc2Cl)S(=O)(=O)c2ccccc2)cc1	3	-10	-20	-3	-12
O=C(CSc1nnc(C2CC2)n1C1CC1)Nc1cccc(Br)c1	x	x	x	x	-3
CC(=O)N1CCN(C(=O)c2ccccc2NS(=O)(=O)c2ccc(F)cc2)CC1	x	x	x	x	-8
Cc1ccc(S(=O)(=O)/N=C2/NC(=O)/C(=C\c3cc(Br)cc(Br)c3O)S2)cc1	34	44*	x	16	x
O=C(c1ccc(F)cc1)N1CCN2C(=O)c3ccccc3C12c1ccccc1 (stereo unspecified)	-7	-22	-4	-6	8
CC(=O)c1cccc(N(CC(=O)NC2CCCC2)C(=O)CNC(=O)c2cccs2)c1	0	-21	-4	-4	-12
O=C(O)CN1C(=O)/C(=C\c2cccc(OCc3ccc(Cl)cc3Cl)c2)SC1=S	19	13	x	1	x
Cc1ccc(C)c2[nH]c(=O)c(C(c3nnnn3CCc3ccccc3)N3CCOCC3)cc12 (stereo unspecified)	6	-20	-18	-16	5
CN1CCN(CC(=O)Nc2cc(N(C)C)nc3ccccc23)CC1	23	73*	10	-7	-2
CC1(C)CC(=O)C=C(NC2CCCCCC2)C1	9	-7	0	15*	1
CCC(C)(C)c1ccc(OCCCC[n+]2cccc(C)c2C)c(C(C)(C)CC)c1	-51	26	-6	22*	19
CC(=O)c1ccc(N2CCN(CC(O)COC(c3ccccc3)c3ccccc3C)CC2)cc1 (stereo unspecified)	-52	7	5	15	-5
CC1CC(C)CN(CCOc2ccccc2-c2ccccc2)C1 (stereo unspecified)	-43	15	-3	25*	2
Cc1nn(CC(=O)NCCCN2CCC(N3CCCCC3)CC2)c(=O)c2cc(-c3ccccc3)nn12	-37	38*	0	-10	3
CCOC(=O)CCS(=O)(=O)c1nc(-c2ccccc2)cc(C(F)(F)F)n1	10	-12	14	26*	12
O=c1c(-c2ccccc2)c(O)nc2ccccn12	0	2	-4	19*	-10
CC(NC(=O)CN(c1cccc(C(F)(F)F)c1)S(=O)(=O)c1ccc(Cl)c([N+](=O)[O-])c1)c1ccccc1 (stereo unspecified)	11	-3	1	46*	11
Cc1cc(CN2CCC(n3nccc3NC(=O)c3ccccc3C)CC2)n[nH]1	-2	-2	0	-13	0
CCN1CCN(c2ccc(NC(=O)CCc3c(C)nc4c(-c5ccccc5)c(C)nn4c3C)cc2)CC1	-37	41*	2	10	-7
SMILES	NS3 helicase inh	FID counter	EBNA-1 inhibitor	GPR7 antagonist	ZTA counter
O=C(Nc1c2ccccc2nc2ccccc12)C(Cl)(Cl)Cl	15	38*	-4	-11	-10
COc1ccc(S(=O)(=O)N2CCCC(C(=O)NCC3CCCO3)C2)cc1C (stereo unspecified)	4	-17	-5	9	-17
CC1=CC(=O)c2c(O)ccc(O)c2C1=O	26	6	42*	3	36*
COc1ccc(S(=O)(=O)Nc2ccc(F)cc2)cc1N(C)S(=O)(=O)c1ccc(Cl)cc1	-27	-7	-6	20	-10
CCC(=O)Nc1ccc2c(c1)nc(CCNC(=O)c1ccco1)n2C	-3	-5	-2	-4	-2
S=C(NCCCN1CCOCC1)N1CCN(c2nc(-c3ccc(Cl)cc3)cs2)CC1	-81	11	1	5	-18
CN1CCN(c2ccc(NC(=O)c3ccc(-c4ccc(Cl)cc4)o3)cc2)CC1	-89	38*	-5	7	-3
CC(=O)Nc1ccc(Nc2c3c4c(cccc4n(C)c2=O)C(=O)c2ccccc2-3)cc1	4	7	-5	-3	1

Screening data as filed in PubChem BioAssay.
